ChEMBL document CHEMBL1142195, “A novel nonnucleoside analogue that inhibits human immunodeficiency virus type 1 isolates resistant to current nonnucleoside reverse transcriptase inhibitors” (Antimicrob Agents Chemother, 2007)
pEC50, pIC50: −log10 of the molar value. Activity calls are given as the source filed them. The calls are words filed in the database; no cut-off is given here.

Tests used:
[1] = tested on: Human immunodeficiency virus 1; assay: Antiviral activity against HIV1 isolate with RT A98G mutation; type: functional, organism-based
Procedure, shortened: (§1)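 VSV-G-pseudotyped pNL4-3.Luc.R−E− molecular clones carrying the RT mutations, single-round infection of HeLa-JC53 cells (15,000/well) at MOI 0.03. Compounds serially diluted 1:4 in DMSO then in phenol red-free DMEM with 2% FBS, final DMSO 0.2%. Incubated 48 h at 37°C, 5% CO2. Luciferase read-out by chemiluminescence gives the EC50. Fold change is relative to wt virus, mean of two tests.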

[2] = target: Human immunodeficiency virus type 1 reverse transcriptase (Human immunodeficiency virus 1, UniProt Q72547); assay: Inhibition of HIV1 reverse transcriptase
Procedure, shortened: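 E. coli-expressed HIV-1 RT (1 nM) with 16 μg/ml poly(rA)/oligo(dT)18 and 2 μM α-33P-TTP, 0–100 μM inhibitor. Buffer: 50 mM Tris-HCl pH 7.5, 5 mM MgCl2, 1 mM DTT, 60 μg/ml BSA. Run 1 h at 25°C, then TCA/pyrophosphate precipitation and radioactivity counted. IC50 = 50% inhibition of RT activity.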

[3] = tested on: Human immunodeficiency virus 1; assay: Antiviral activity against HIV1 isolate with RT Y181C mutation; type: functional, organism-based; procedure, shortened: as §1
[4] = tested on: Human immunodeficiency virus 1; assay: Antiviral activity against HIV1 NL4-3 with Y188L mutation in Hela-JC53 cells in the presence of 50% human serum after 48 hrs; type: functional, organism-based; conditions: Human immunodeficiency virus 1, NL4-3, Hela-JC53, 48 h
Procedure, shortened: (§2)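 VSV-G-pseudotyped Y188L NL4-3.Luci.R−E− virus (MOI 0.03) infecting HeLa-JC53 cells (1.5 × 10^4) in phenol red-free DMEM with 2% FBS. Serially diluted compound was added, then heat-inactivated human serum at final 0, 5, 10, 20, 30, 40 or 50%. Cultures ran 48 h at 37°C in 5% CO2, read by Bright-Glo luciferase chemiluminescence. EC50 was taken by nonlinear regression.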

[5] = tested on: Human immunodeficiency virus 1; assay: Antiviral activity against HIV1 isolate with RT V106I, D123G, Y181C, F227L mutation in Hela-JC-53 cells; type: functional
[6] = tested on: Human immunodeficiency virus 1; assay: Antiviral activity against HIV1 NL4-3 with Y188L mutation in Hela-JC53 cells in the presence of 5% human serum after 48 hrs; type: functional, organism-based; conditions: Human immunodeficiency virus 1, NL4-3, Hela-JC53, 48 h; procedure, shortened: as §2
[7] = tested on: Human immunodeficiency virus 1; assay: Antiviral activity against HIV1 isolate with RT K103N-V108I-P225H mutation; type: functional, organism-based; procedure, shortened: as §1
[8] = Tmax in dog at 10 mg/kg, iv; type: ADME, organism-based, Canis lupus familiaris; design: dose 10 mg/kg, route intravenous; conditions: in vivo
[9] = tested on: Human immunodeficiency virus 1; assay: Antiviral activity against HIV1 isolate with RT V106I, D123G, Y181C, F227L, T369I mutation in Hela-JC-53 cells; type: functional
[10] = tested on: Human immunodeficiency virus 1; assay: Antiviral activity against wild type HIV1 NL4-3 in Hela-JC53 cells in the presence of 5% human serum after 48 hrs; type: functional, organism-based; conditions: Human immunodeficiency virus 1, NL4-3, Hela-JC53, 48 h
Procedure, shortened: (§3)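 HeLa-JC53 cells (1.5 × 10^4) infected with VSV-G-pseudotyped NL4-3.Luci.R−E− reporter virus at MOI 0.03, with 1:4 serial compound dilutions. Heat-inactivated human serum added to final 0–50% on a basal 2% FBS medium. Incubated 48 h at 37°C in 5% CO2. Luciferase read-out; EC50 by nonlinear regression.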

[11] = Half life in dog at 10 mg/kg, iv; type: ADME, organism-based, Canis lupus familiaris; design: dose 10 mg/kg, route intravenous; conditions: in vivo
[12] = tested on: Human immunodeficiency virus 1; assay: Antiviral activity against HIV1 isolate with RT Y181C mutation in Hela-JC-53 cells; type: functional
[13] = tested on: Human immunodeficiency virus 1; assay: Antiviral activity against HIV1 isolate with RT K103N-Y181C mutation; type: functional, organism-based; procedure, shortened: as §1
Hepatitis C virus = assay: Inhibition of hepatitis C virus replication; type: functional, organism-based; conditions: Hepacivirus hominis
[14] = tested on: Human immunodeficiency virus 1; assay: Antiviral activity against HIV1 isolate with RT V106I, Y181C, F227L mutation in Hela-JC-53 cells; type: functional
[15] = Plasma concentration in dog at 20 mg/kg, po after 12 hrs; type: ADME, organism-based, Canis lupus familiaris; design: dose 20 mg/kg, route oral
[16] = tested on: Human immunodeficiency virus 1; assay: Antiviral activity against wild type HIV1; type: functional, organism-based
[17] = tested on: Human immunodeficiency virus 1; assay: Antiviral activity against HIV1 isolate with RT F227L mutation in Hela-JC-53 cells; type: functional
[18] = tested on: Human immunodeficiency virus 1; assay: Antiviral activity against HIV1 NL4-3 with Y188L mutation in Hela-JC53 cells in the presence of 10% human serum after 48 hrs; type: functional, organism-based; conditions: Human immunodeficiency virus 1, NL4-3, Hela-JC53, 48 h; procedure, shortened: as §2
[19] = tested on: Human immunodeficiency virus 1; assay: Antiviral activity against HIV1 NL4-3 with Y188L mutation in Hela-JC53 cells in the presence of 40% human serum after 48 hrs; type: functional, organism-based; conditions: Human immunodeficiency virus 1, NL4-3, Hela-JC53, 48 h; procedure, shortened: as §2
[20] = tested on: Human immunodeficiency virus 1; assay: Antiviral activity against HIV1 isolate with RT V106I, Y181C mutation in Hela-JC-53 cells; type: functional
[21] = tested on: Human immunodeficiency virus 1; assay: Antiviral activity against HIV1 isolate with RT V106I mutation; type: functional, organism-based; procedure, shortened: as §1
[22] = tested on: Human immunodeficiency virus 1; assay: Antiviral activity against HIV1 isolate with RT G190S mutation; type: functional, organism-based; procedure, shortened: as §1
Hepatitis B virus = assay: Inhibition of hepatitis B virus replication; type: functional, organism-based
[23] = tested on: Human immunodeficiency virus 1; assay: Antiviral activity against HIV1 isolate with RT K103N-P225H mutation; type: functional, organism-based; procedure, shortened: as §1
[24] = tested on: Human immunodeficiency virus 1; assay: Antiviral activity against HIV1 isolate with RT G190A mutation; type: functional, organism-based; procedure, shortened: as §1
[25] = tested on: Human immunodeficiency virus 1; assay: Antiviral activity against HIV1 isolate with RT D123G mutation in Hela-JC-53 cells; type: functional
[26] = tested on: Human immunodeficiency virus 1; assay: Antiviral activity against wild type HIV1 NL4-3 in Hela-JC53 cells in the presence of 40% human serum after 48 hrs; type: functional, organism-based; conditions: Human immunodeficiency virus 1, NL4-3, Hela-JC53, 48 h; procedure, shortened: as §3
[27] = tested on: Human immunodeficiency virus 1; assay: Antiviral activity against HIV1 isolate with RT K103N-K101Q mutation; type: functional, organism-based; procedure, shortened: as §1
[28] = tested on: Human immunodeficiency virus 1; assay: Antiviral activity against HIV1 isolate with RT K103N-G190A mutation; type: functional, organism-based; procedure, shortened: as §1
[29] = tested on: Human immunodeficiency virus 1; assay: Antiviral activity against HIV1 NL4-3 with Y188L mutation in Hela-JC53 cells in the presence of 20% human serum after 48 hrs; type: functional, organism-based; conditions: Human immunodeficiency virus 1, NL4-3, Hela-JC53, 48 h; procedure, shortened: as §2
[30] = tested on: Human immunodeficiency virus 1; assay: Antiviral activity against HIV1 NL4-3 in Hela-JC53 cells in the presence of 10% human serum after 48 hrs; type: functional, organism-based; conditions: Human immunodeficiency virus 1, NL4-3, Hela-JC53, 48 h; procedure, shortened: as §3
[31] = target: DNA polymerase beta (Homo sapiens) (UniProt P06746); assay: Inhibition of human DNA polymerase beta upto 45 uM
[32] = tested on: Human immunodeficiency virus 1; assay: Antiviral activity against HIV1 isolate with RT K103N-V108I-A98G mutation; type: functional, organism-based; procedure, shortened: as §1
[33] = tested on: Human immunodeficiency virus 1; assay: Antiviral activity against HIV1 isolate with RT V106I, Y181C, F227L, T369I mutation in Hela-JC-53 cells; type: functional
[34] = tested on: Human immunodeficiency virus 1; assay: Antiviral activity against HIV1 NL4-3 with Y188L mutation in Hela-JC53 cells in the presence of 30% human serum after 48 hrs; type: functional, organism-based; conditions: Human immunodeficiency virus 1, NL4-3, Hela-JC53, 48 h; procedure, shortened: as §2
[35] = tested on: Human immunodeficiency virus 1; assay: Antiviral activity against wild type HIV1 NL4-3 in Hela-JC53 cells in the presence of 30% human serum after 48 hrs; type: functional, organism-based; conditions: Human immunodeficiency virus 1, NL4-3, Hela-JC53, 48 h; procedure, shortened: as §3
[36] = tested on: Human immunodeficiency virus 1; assay: Antiviral activity against HIV1 isolate with RT 103N, 190A mutation relative to wild type; type: functional
[37] = tested on: Human immunodeficiency virus 1; assay: Antiviral activity against HIV1 isolate with RT 101R, 103N, 181C, 190A mutation relative to wild type; type: functional

Compound: NS(=O)(=O)c1ccc(NC(=O)CSc2nnc(Br)n2-c2ccc(C3CC3)c3ccccc23)c(Cl)c1
- pEC50 [1]: 9.52
- pIC50 [2]: 8.40
- pEC50 [3]: 9.64
- pEC50 [4]: 7.10
- Fold change [5]: 9.1
- pEC50 [6]: 7.86
- pEC50 [7]: 9.82
- Tmax [8]: 0.28 h
- Fold change [9]: 31.2
- pEC50 [10]: 8.62
- half-life [11]: 2.89 h
- Fold change [12]: 1.9
- pEC50 [13]: 9.64
- Activity (Hepatitis C virus): inactive
- Fold change [14]: 18.7
- concentration at 12 h [15]: 742 ng/mL
- pEC50 [16]: 9.85
- Fold change [17]: 0.7
- pEC50 [18]: 7.68
- pEC50 [19]: 7.27
- Fold change [20]: 5.4
- pEC50 [21]: 10.05
- pEC50 [22]: 9.64
- Activity (Hepatitis B virus): inactive
- pEC50 [23]: 9.89
- pEC50 [24]: 9.72
- Fold change [25]: 1
- pEC50 [26]: 8.02
- pEC50 [27]: 9.82
- pEC50 [28]: 9.49
- pEC50 [29]: 7.36
- pEC50 [30]: 8.41
- Activity [31]: inactive
- pEC50 [32]: 9.62
- Fold change [33]: 111.9
- pEC50 [34]: 7.34
- pEC50 [35]: 8.07

Compound: Cc1ccnc2c1NC(=O)c1cccnc1N2C1CC1 [NEVIRAPINE]
- Fold change [36]: >100
- Fold change [37]: >100
